This note sets out measurements from ChEMBL document CHEMBL4765243, “Discovery of Novel Bromophenol-Thiosemicarbazone Hybrids as Potent Selective Inhibitors of Poly(ADP-ribose) Polymerase-1 (PARP-1) for Use in Cancer” (J Med Chem, 2019).

Data set [1] deals with SK-OV-3. Put plainly: Antiproliferative activity against human SK-OV-3 cells assessed as cell growth inhibition at 20 uM incubated for 48 hrs by MTT assay relative to control. Format: functional.
Data set [2] has as its system L02. The data set is described as follows: Cytotoxicity against human HL7702 cells assessed as cell growth inhibition incubated for 48 hrs by MTT assay. In kind it is cell-based. The conditions noted are these: L02, 48 h. The method, boiled down:
(§1)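 Cells seeded in 96-well plates and exposed to compounds for 48 h; viability read by MTT. Each experiment repeated three times. SK-OV-3 grown in McCOY's 5A, Bel-7402 and HL-7702 in RPMI-1640, HepG2 in DMEM, Caco-2 in MEM.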
Background: Tetrazolium dyes change colour on reduction, which living cells bring about.

Data set [3] concerns the target Poly [ADP-ribose] polymerase 1 (Homo sapiens, UniProt P09874). Conditions: dose 100.0 nM, time 30.0 min.
Data set [4] concerns HepG2. Put plainly: Antiproliferative activity against human HepG2 cells assessed as cell growth inhibition at 20 uM incubated for 48 hrs by MTT assay relative to control. Format: functional.
The test system of data set [5] is HepG2. The data set is described as follows: Antiproliferative activity against human HepG2 cells assessed as cell growth inhibition incubated for 48 hrs by MTT assay. Format: functional, cell-based. Conditions: HepG2, 48 h. The method, boiled down: as §1
Data set [6] concerns Bel-7402. The data set is described as follows: Antiproliferative activity against human Bel-7402 cells assessed as cell growth inhibition at 20 uM incubated for 48 hrs by MTT assay relative to control. Format: functional.
In data set [7] the test system is Bel-7402. The data set is described as follows: Antiproliferative activity against human Bel-7402 cells assessed as cell growth inhibition incubated for 48 hrs by MTT assay. Format: functional, cell-based. Conditions: Bel-7402, 48 h. The method, boiled down:
as §1

Data set [8] deals with SK-OV-3. The data set is described as follows: Antiproliferative activity against human SK-OV-3 cells assessed as cell growth inhibition incubated for 48 hrs by MTT assay. In kind it is functional, cell-based. The conditions noted are these: SK-OV-3, 48 h. The gist of the method: as §1
A short description of data set [9]: Cytotoxicity against human HL7702 cells assessed as cell growth inhibition at 20 uM incubated for 48 hrs by MTT assay relative to control. In kind it is cell-based. The conditions noted are these: HL7702 (L02) cells.
The subject of data set [10] is Caco-2. Put plainly: Antiproliferative activity against human Caco-2 cells assessed as cell growth inhibition at 20 uM incubated for 48 hrs by MTT assay relative to control. In kind it is functional.
Data set [11] relates to Caco-2. Put plainly: Antiproliferative activity against human Caco-2 cells assessed as cell growth inhibition incubated for 48 hrs by MTT assay. Conditions: Caco-2, 48 h. Format: functional, cell-based. The gist of the method:
as §1

Sequence of Poly [ADP-ribose] polymerase 1 (P09874 whole entry): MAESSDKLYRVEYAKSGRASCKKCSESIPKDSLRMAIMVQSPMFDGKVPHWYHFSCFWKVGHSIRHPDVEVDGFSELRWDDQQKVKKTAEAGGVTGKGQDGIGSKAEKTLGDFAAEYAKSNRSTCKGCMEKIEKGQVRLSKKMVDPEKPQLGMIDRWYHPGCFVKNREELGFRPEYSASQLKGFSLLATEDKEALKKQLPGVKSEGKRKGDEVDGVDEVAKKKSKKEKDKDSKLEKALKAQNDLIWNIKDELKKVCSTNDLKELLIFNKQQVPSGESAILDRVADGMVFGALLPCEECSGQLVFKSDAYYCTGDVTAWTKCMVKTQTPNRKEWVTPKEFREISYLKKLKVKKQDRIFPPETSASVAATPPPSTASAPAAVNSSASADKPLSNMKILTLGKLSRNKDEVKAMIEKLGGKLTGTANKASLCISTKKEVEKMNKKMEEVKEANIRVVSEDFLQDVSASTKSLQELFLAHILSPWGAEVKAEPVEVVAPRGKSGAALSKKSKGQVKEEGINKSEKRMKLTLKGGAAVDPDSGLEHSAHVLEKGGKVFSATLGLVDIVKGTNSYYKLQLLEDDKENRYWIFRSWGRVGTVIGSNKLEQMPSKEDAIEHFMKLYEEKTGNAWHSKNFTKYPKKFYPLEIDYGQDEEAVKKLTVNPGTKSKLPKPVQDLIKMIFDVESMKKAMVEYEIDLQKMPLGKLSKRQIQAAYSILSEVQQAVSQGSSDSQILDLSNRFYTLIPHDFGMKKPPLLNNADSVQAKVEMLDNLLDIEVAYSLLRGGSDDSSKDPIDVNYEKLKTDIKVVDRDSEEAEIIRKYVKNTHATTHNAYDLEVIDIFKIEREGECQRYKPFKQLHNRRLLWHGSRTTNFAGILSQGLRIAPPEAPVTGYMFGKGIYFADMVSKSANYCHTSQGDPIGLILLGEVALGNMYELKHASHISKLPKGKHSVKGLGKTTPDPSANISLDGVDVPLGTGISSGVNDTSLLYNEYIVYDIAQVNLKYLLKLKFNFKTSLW

On to `Oc1cc(/C=N/NC(=S)Nc2ccccc2)c(Br)c(Br)c1O`, for which the inhibition at 20 µM in data set [1] was determined as 54.6%; in data set [4], 72.9%; in data set [6], 73.1%; in [10] it was 76.4%. Besides, the half-maximal inhibitory concentration (IC50) in data set [2] was 5.65 µM; in [5], 7.08 µM; in [7], 12.3 µM; in data set [8] it was 5.12 µM; in data set [11], 9.34 µM. For the same molecule, the inhibition in [3] is 45.9%. Also, the inhibition at 48 h, 20 µM in [9] was 94.5%.

`COc1cc(/C=N/NC(N)=S)cc(Br)c1OC`: the inhibition at 20 µM was under 0% in data set [1], 61.1% in [4], 17.6% in [6] and 18.9% in data set [10]. The same molecule yielded an inhibition in data set [3] of 23.2%. The inhibition at 48 h, 20 µM in data set [9] was determined as 2.11%.

Consider `COc1cc(/C=N/NC(N)=S)ccc1O`, for which the inhibition in data set [3] is 28%.

On to `COc1ccc(/C=N/NC(=S)Nc2ccccc2)cc1O`, for which the inhibition at 20 µM in data set [1] was 41.4%; in [4], 38%; in data set [6], 32.2%; in data set [10] it was 71.4%. Also, in [3], the inhibition worked out at 37.5%. Moreover, the inhibition at 48 h, 20 µM in data set [9] came out at 41.4%.

Turning to `COc1cc(/C=N/NC(=S)Nc2ccc(Cl)cc2)c(Br)c(Br)c1OC`, the inhibition at 20 µM in data set [1] was found to be 81.2%; in data set [4], 62.7%; in [6], 51.5%; in [10] it was 44.8%. Also, the IC50 in [2] is 3.5 µM; in [5], 13.4 µM; in data set [7] it was 13.9 µM; in data set [8], 15.3 µM; in data set [11], 10.1 µM. The same molecule gave an inhibition in [3] of 38.2%. The inhibition at 48 h, 20 µM in data set [9] turned out to be 85.5%.

In the case of `Oc1ccc(/C=N/NC(=S)Nc2ccccc2)cc1O`, the inhibition at 20 µM in [1] is under 0%; in data set [4], under 0%; in data set [6], 38.8%; in [10] it was 78.2%. The inhibition in data set [3] was 40.7%. In addition, the inhibition at 48 h, 20 µM in data set [9] turned out to be 76.4%.

On to `COc1cc(/C=N/NC(=S)Nc2ccc(F)cc2)cc(Br)c1OC`, for which the inhibition at 20 µM in [1] was 42.4%; in data set [4], 32.3%; in [6], 48.2%; in [10], 49.1%. Also, in [3], the inhibition came out at 38.1%. The inhibition at 48 h, 20 µM in [9] amounted to 68.6%.

As for `COc1cc(/C=N/NC(=S)Nc2ccccc2)cc(Br)c1O`, the inhibition at 20 µM in data set [1] was found to be 56%; in [4], 62%; in data set [6] it was 25.3%; in data set [10], 62.9%. In addition, the inhibition in data set [3] was 35.5%. Also, the inhibition at 48 h, 20 µM in data set [9] came to 40.7%.

Consider `COc1cc(/C=N/NC(=S)Nc2ccccc2)ccc1O`, for which the inhibition at 20 µM was found to be 45.3% in [1], 58.4% in [4], 41% in data set [6] and 75.1% in [10]. Also, in [3], the inhibition came to 20.6%. In addition, in data set [9], the inhibition at 48 h, 20 µM came out at 9.28%.

In the case of `COc1cc(/C=N/NC(=S)Nc2cccc(C(F)(F)F)c2)cc(Br)c1OC`, the inhibition at 20 µM in data set [1] amounted to 63.3%; in data set [4] it was 36.4%; in [6], 26%; in data set [10], 21%. The same molecule had an inhibition in data set [3] of 38.3%. Further, the inhibition at 48 h, 20 µM in data set [9] came out at 58.6%.

As to `NC(=S)N/N=C/c1cc(O)c(O)c(Br)c1`, the inhibition at 20 µM in data set [1] is under 0%; in data set [4] it was under 0%; in [6], under 0%; in data set [10] it was 47.9%. Besides, the inhibition in data set [3] was 30.2%. In addition, in data set [9], the inhibition at 48 h, 20 µM is 54.8%.

Turning to `COc1cc(/C=N/NC(=S)Nc2ccc(Oc3ccccc3)cc2)cc(Br)c1OC`, the inhibition at 20 µM is 32.3% in data set [1], under 0% in data set [4], 33.8% in [6] and 76.3% in data set [10]. The same molecule returned an inhibition in data set [3] of 27.7%. Besides, the inhibition at 48 h, 20 µM in data set [9] was found to be 75.9%.

For the molecule `COc1cc(/C=N/NC(=S)Nc2ccc(Oc3ccccc3)cc2)c(Br)c(Br)c1OC`, the inhibition at 20 µM is 15% in data set [1], under 0% in data set [4], under 0% in data set [6] and under 0% in data set [10]. Further, the inhibition in data set [3] amounted to 23.7%. For the same molecule, the inhibition at 48 h, 20 µM in [9] was under 0%.

Take `COc1ccc(/C=N/NC(=S)Nc2ccccc2)c(Br)c1O`: the inhibition at 20 µM is 62.1% in data set [1], 65.6% in data set [4], 36.4% in data set [6] and 82.4% in [10]. The inhibition in data set [3] is 42.9%. Further, the inhibition at 48 h, 20 µM in [9] was 46.9%.

As for `Oc1cc(/C=N/NC(=S)Nc2ccccc2)cc(Br)c1O`, the inhibition at 20 µM in data set [1] amounted to 76.2%; in data set [4], 67.9%; in [6], 63.5%; in data set [10], 72%. Also, the IC50 in data set [2] is 13.4 µM; in data set [5], 9.29 µM; in data set [7], 13.1 µM; in data set [8] it was 14 µM; in [11], 22.7 µM. The inhibition in [3] is 28%. In addition, the inhibition at 48 h, 20 µM in [9] is 86.4%.

`COc1cc(/C=N/NC(=S)Nc2ccccc2)c(Br)c(Br)c1O`: the inhibition at 20 µM amounted to 65.5% in [1], 57.1% in data set [4], 39.5% in data set [6] and 34.9% in [10]. In addition, the inhibition in data set [3] was 12.5%. In addition, the inhibition at 48 h, 20 µM in data set [9] is 27.8%.

`COc1cc(/C=N/NC(=S)NCCCN2CCOCC2)cc(Br)c1OC`: the inhibition at 20 µM amounted to 37.7% in [1], 35.2% in [4], 39.4% in data set [6] and 36.9% in data set [10]. In addition, the inhibition in [3] was 33%. The inhibition at 48 h, 20 µM in [9] is 24.7%.

Turning to `COc1cc(Br)c(/C=N/NC(N)=S)cc1OC`, the inhibition at 20 µM in data set [1] was determined as 20.8%; in [4], 37.6%; in data set [6] it was 18.3%; in [10], 8.65%. In data set [3], this molecule returned an inhibition of 42.6%. In addition, in data set [9], the inhibition at 48 h, 20 µM amounted to 42.5%.

Consider `COc1cc(/C=N/NC(=S)Nc2cccc(C(F)(F)F)c2)c(Br)c(Br)c1OC`, for which the inhibition at 20 µM in data set [1] is under 0%; in [4] it was 43.2%; in data set [6], 12.7%; in data set [10], 6.4%. This molecule displayed an inhibition in [3] of 23%. Besides, the inhibition at 48 h, 20 µM in data set [9] was 71.1%.

On to `CNC(=S)N/N=C/c1cc(OC)c(OC)c(Br)c1Br`, for which the inhibition at 20 µM is 18.3% in data set [1], 38.9% in data set [4], 3.9% in data set [6] and under 0% in [10]. In data set [3], this molecule yielded an inhibition of 32.2%. Further, in data set [9], the inhibition at 48 h, 20 µM came out at 63.4%.

For `CNC(=S)N/N=C/c1cc(Br)c(OC)c(OC)c1`, the inhibition at 20 µM in [1] is 32.9%; in data set [4] it was 57.2%; in data set [6], 29.6%; in data set [10] it was 43.8%. The inhibition in data set [3] was 44.1%. Also, the inhibition at 48 h, 20 µM in data set [9] was determined as 44.3%.

For the molecule `COc1cc(/C=N/NC(N)=S)cc(Br)c1O`, the inhibition at 20 µM in data set [1] came out at 21.6%; in data set [4], 29.6%; in data set [6], 32.3%; in data set [10], 35.6%. In addition, the inhibition in [3] was determined as 42.9%. For the same molecule, the inhibition at 48 h, 20 µM in [9] is under 0%.

In turn, `COc1ccc(/C=N/NC(N)=S)cc1O` gave an inhibition in [3] of 28.1%.

For `COc1cc(/C=N/NC(=S)Nc2ccc(F)cc2)c(Br)c(Br)c1OC`, the inhibition at 20 µM was found to be 66.3% in [1], 60.5% in data set [4], 54.6% in [6] and 24.5% in data set [10]. Besides, in data set [3], the inhibition was determined as 46.6%. The inhibition at 48 h, 20 µM in data set [9] came to 85.1%.

For `COc1ccc(/C=N/NC(N)=S)c(Br)c1O`, the inhibition at 20 µM in [1] came out at 9.92%; in data set [4], 38.5%; in [6], 21.4%; in data set [10], 9.01%. In [3], this molecule displayed an inhibition of 34.8%. The inhibition at 48 h, 20 µM in [9] was 31.8%.

With `COc1cc(/C=N/NC(=S)Nc2ccccc2)cc(Br)c1OC`, the inhibition at 20 µM in data set [1] was 55.5%; in data set [4], 40%; in data set [6], 75.2%; in [10], 67.1%. In data set [3], this molecule gave an inhibition of 18.2%. Moreover, the inhibition at 48 h, 20 µM in data set [9] is 72.1%.

For the molecule `COc1cc(/C=N/NC(=S)Nc2ccc(Cl)cc2)cc(Br)c1OC`, the inhibition at 20 µM in data set [1] stood at 41.5%; in data set [4], 46.6%; in [6], 55.7%; in data set [10], 55.4%. In data set [3], this molecule returned an inhibition of 32.2%. The inhibition at 48 h, 20 µM in data set [9] is 42.9%.

On to `COc1cc(Br)c(/C=N/NC(=S)Nc2ccccc2)cc1OC`, for which the inhibition at 20 µM was 41.3% in data set [1], 67% in data set [4], 19.3% in data set [6] and 25.7% in [10]. Also, the inhibition in data set [3] was determined as 37%. Moreover, the inhibition at 48 h, 20 µM in [9] was 78.7%.

One may read the inhibition as the percentage by which the read-out fell short of the control. Broadly, the IC50 is the concentration at which inhibition is half-maximal.
